Screens from PubChem.
LEDGF integ inh = blocks HIV-1 LEDGF/p75-dependent DNA integration | TR-FRET IN-LEDGF/p75 DNA integration, Eu/Cy5 | inhibition, % at 3.7 µM | 0.64% of 370,000 active | AID 743269;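 active = inhibition above the screen-wide mean plus 3 SD, cut at about 13% in these data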;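 also: signal is the Cy5 over europium emission ratio at 671 and 618 nm; 0% = plate median of compound wells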
UHRF1 MBD2 ctr = human UHRF1 methylated DNA binding inhibitors; Q96T88; UHRF1 binding to methylated oligo, TR-FRET; inhibition, % at 4.4 µM; 0.75% of 370,000 active; in the data active = inhibition above about 21%;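 also: UHRF1 SRA domain binding a hemimethylated CpG hairpin DNA probe; 0% = median of test compound wells and 100% = reference inhibitor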
HCV core dimer = blocks dimerization of HCV core protein; TR-FRET GST/Flag-core106 dimerization, 1536-well; inhibition, % at 5 µM; 0.33% of 300,000 active;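 active = inhibition above the mean of all tested compounds plus 3 SD, set per screening campaign, cut at about 45% in these data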
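Assay system: Tagged HCV core106 pair (GST and Flag) | Buffer or medium: KF-containing HEPES buffer, pH 7.45, DTT, CHAPS, BSA | Also added: Eu donor and XL665 acceptor anti-tag antibodies | Dosing: One concentration, 5 µM, in 0.5% DMSO | Timing: 4 h at 22.5 °C | Technique: TR-FRET 671 and 617 nm emission | Repeats: Singlicate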
TDP2 absorb = blocks human TDP2 phosphodiesterase activity; O95551; recombinant TDP2, T5PNP hydrolysis, p-nitrophenol absorbance 415 nm; inhibition, % at 12.8 µM; 0.34% of 370,000 active; AID 720702;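 active = inhibition above the mean of all tested compounds plus 3 SD, set per campaign, cut at about 25% in these data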;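 also: 0% = DMSO with enzyme and 100% = buffer with substrate but no TDP2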
Target sequence (O95551 whole entry, looked up): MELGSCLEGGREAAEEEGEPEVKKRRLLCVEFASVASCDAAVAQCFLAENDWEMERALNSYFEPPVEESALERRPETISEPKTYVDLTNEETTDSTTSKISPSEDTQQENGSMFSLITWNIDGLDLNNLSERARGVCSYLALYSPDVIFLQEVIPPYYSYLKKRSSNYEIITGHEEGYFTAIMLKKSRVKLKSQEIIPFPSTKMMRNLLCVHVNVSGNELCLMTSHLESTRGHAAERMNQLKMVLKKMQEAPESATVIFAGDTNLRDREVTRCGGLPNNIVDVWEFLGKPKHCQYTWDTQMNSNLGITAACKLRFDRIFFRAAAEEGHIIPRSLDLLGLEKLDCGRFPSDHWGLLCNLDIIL
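Evaluation: % inhibition relative to enzyme-containing and enzyme-free wells. Material: recombinant human TDP2. Benchmarks: enzyme-free and DMSO wells. Timing: enzyme reaction with compound for 2 h at 37 °C. Compound dosing: 12.8 µM only. Measured by: p-Nitrophenol epi absorbance. Reagent: T5PNP substrate at 5 mM, a TopII-DNA adduct mimic. Replication: single well per compound.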
MBD2 inh = MBD2-methylated oligo binding inhibition; Q9UBB5; TR-FRET, MBD2 binding to methylated oligonucleotide; inhibition, % at 4.4 µM; 0.31% of 370,000 active; in the data active = inhibition above about 13%
IN multimer act = activates HIV-1 integrase multimerization in LEDGF counter-screen. shares compounds with LEDGF integ inh. TR-FRET HIV-1 integrase multimerization, biochemical. activation, % at 7.7 µM. 17% of 2,000 active. AID 1053131; in the data active = activation above about 8.9%
TRFRET interf = optically interferes with TR-FRET readout in LEDGF counter-screen; shares compounds with LEDGF integ inh; TR-FRET optical interference counterscreen, HIV-1 IN multimerization; inhibition, % at 7.7 µM; 2,000 tested, under 10 active; AID 1053135;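 active = inhibition above the mean over all tested compounds plus 3 SD, which no compound reached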;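 also: 0% = integrase with antibodies and DMSO and 100% = antibodies without integrase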
IN-LEDGF confirm = confirmation of HIV-1 LEDGF/p75-dependent integration inhibitors. TR-FRET LEDGF/p75-dependent HIV-1 integration, biochemical. shares compounds with LEDGF integ inh. inhibition, % at 3.7 µM. 36% of 2,000 active; in the data active = inhibition above about 14%
* = called active by the depositor; . = no result given. The list is not random: actives were taken first. Their share in the collection is about 1.8%.

SMILES	LEDGF integ inh	UHRF1 MBD2 ctr	HCV core dimer	TDP2 absorb	MBD2 inh	IN multimer act	TRFRET interf	IN-LEDGF confirm
CC(NC(=O)OCc1ccccc1)P(=O)(Oc1ccccc1)Oc1ccccc1 (centres undefined)	3	2	.	2	-4	.	.	.
CC[C@@H](CO)NC(=O)[C@@H]1C=C2c3cccc4[nH]cc(c34)C[C@H]2N(C)C1	14*	11	.	9	0	0	1	17*
CN1C(=O)C(=Cc2cn(CC#N)c3ccccc23)C(=O)N(C)C1=O	16*	2	.	-2	-1	0	-1	-5
CCOc1ccc(-n2c(CC)nc3ccccc3c2=O)cc1	39*	0	15	2	8	-1	4	1
Cc1ccc(N2C(=O)/C(=C/c3ccc(CN(CCC#N)S(C)(=O)=O)o3)C(=O)NC2=S)cc1C	.	.	51*	.	.	.	.	.
CC(C)CNC(=O)c1c(N)n(Cc2ccc3c(c2)OCO3)c2nc3ccccc3nc12	0	-6	1	4	0	.	.	.
CCCNC(=O)c1c(N)n(Cc2ccco2)c2nc3ccccc3nc12	.	.	-6	.	.	.	.	.
CN(C)Cc1c[nH]c2ccc([N+](=O)[O-])cc12	0	-2	.	4	1	.	.	.
CN(C(=O)Oc1cccc2cccnc12)c1ccccc1	2	-3	-2	-12	-5	.	.	.
O=C(NCCN1CCC2(CC1)C(=O)NCN2c1ccccc1)c1ccc2ccccc2c1	-4	-1	.	4	0	.	.	.
